ChEMBL document CHEMBL1137848, “Discovery of isoxazolinone antibacterial agents. Nitrogen as a replacement for the stereogenic center found in oxazolidinone antibacterials” (2004)
≈ marks a conversion by molar mass, not a printed value.

Assays:
Format in all cases: functional
[1] = tested on: Enterococcus faecalis; test: Minimum inhibitory concentration against Enterococcus faecalis (strain A20688) in absence of calf serum
Summary of the method: (§1)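 Broth microdilution MIC per NCCLS method in Mueller-Hinton broth without serum. Final inoculum approximately 5·10⁵ CFU/well in microtiter plates, incubated 35 °C for 18 h in ambient air.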

[2] = tested on: Staphylococcus aureus; test: Minimum inhibitory concentration against Staphylococcus aureus (strain A15090) in absence of calf serum; summary of the method: as §1
[3] = tested on: Enterococcus faecalis; test: Minimum inhibitory concentration against Enterococcus faecalis (strain A20688) in presence of 50% calf serum
Summary of the method: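 Broth microdilution MIC per NCCLS method in Mueller-Hinton broth supplemented with 50% calf serum. Final inoculum approximately 5·10⁵ CFU/well, incubated 35 °C for 18 h in ambient air.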

[4] = tested on: Haemophilus influenzae; test: Minimum inhibitory concentration against Haemophilus influenzae (strain A20191) in absence of calf serum
Summary of the method: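 MIC by NCCLS microbroth dilution in Haemophilus test medium broth without serum. Inoculum approximately 5·10⁵ CFU/well in microtiter plates, incubated at 35 °C for 18 h in ambient air.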

[5] = tested on: Staphylococcus aureus; test: Minimum inhibitory concentration against Staphylococcus aureus (strain A15090) in presence of 50% calf serum
Summary of the method: (§2)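 Microbroth dilution MIC following the NCCLS method, with 50% calf serum added. Mueller-Hinton broth, inoculum approximately 5·10⁵ CFU/well, incubated at 35 °C for 18 h in ambient air.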

[6] = tested on: Staphylococcus aureus; test: Minimum inhibitory concentration against methicillin resistant Staphylococcus aureus (strain A27223) in absence of calf serum
Summary of the method: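 Microbroth dilution MIC following the NCCLS method, no serum added. Mueller-Hinton broth, inoculum approximately 5·10⁵ CFU/well, incubated at 35 °C for 18 h in ambient air.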

[7] = tested on: Staphylococcus aureus; test: Minimum inhibitory concentration against methicillin resistant Staphylococcus aureus (strain A27223) in presence of 50% calf serum; summary of the method: as §2

Structure (SMILES) | MIC [1] | MIC [2] | MIC [3] | MIC [4] | MIC [5] | MIC [6] | MIC [7]
CC(=O)NCn1cc(-c2ccc(F)cc2)c(=O)o1 | > 128 µg/mL | > 128 µg/mL | > 64 µg/mL | 32 µg/mL (≈ 128 µM) | > 64 µg/mL | – | –
COc1ccc(-c2cnoc2O)cc1 | > 128 µg/mL | > 128 µg/mL | > 64 µg/mL | > 64 µg/mL | > 64 µg/mL | – | –
CC(=O)NCn1cc(-c2cc(F)cc(F)c2)c(=O)o1 | 32 µg/mL (≈ 119 µM) | 8 µg/mL (≈ 29.8 µM) | – | > 64 µg/mL | – | 8 µg/mL (≈ 29.8 µM) | –
CC(=O)NC[C@H]1CN(c2ccc(N3CCOCC3)c(F)c2)C(=O)O1 [LINEZOLID] | 0.5 µg/mL (≈ 1.48 µM) | 1 µg/mL (≈ 2.96 µM) | 0.5 µg/mL | 8 µg/mL (≈ 23.7 µM) | 1 µg/mL | 1 µg/mL (≈ 2.96 µM) | 1 µg/mL
CC(=O)NCn1cc(-c2ccccc2)c(=O)o1 | 16 µg/mL (≈ 68.9 µM) | 8 µg/mL (≈ 34.4 µM) | 16 µg/mL | 8 µg/mL (≈ 34.4 µM) | 16 µg/mL | 4 µg/mL (≈ 17.2 µM) | 8 µg/mL
COc1cccc(-c2cn(CNC(C)=O)oc2=O)c1 | 32 µg/mL (≈ 122 µM) | 32 µg/mL (≈ 122 µM) | > 64 µg/mL | > 64 µg/mL | 64 µg/mL | 16 µg/mL (≈ 61 µM) | > 64 µg/mL
Oc1oncc1-c1ccc2c(c1)OCO2 | > 128 µg/mL | > 128 µg/mL | > 64 µg/mL | > 64 µg/mL | > 64 µg/mL | – | –
CC(=O)NCn1cc(-c2ccc(-c3ccccc3)cc2)c(=O)o1 | 4 µg/mL (≈ 13 µM) | 4 µg/mL (≈ 13 µM) | 64 µg/mL | 16 µg/mL (≈ 51.9 µM) | > 64 µg/mL | 1 µg/mL (≈ 3.24 µM) | 64 µg/mL
CC(=O)NCn1cc(-c2ccc(C(C)C)cc2)c(=O)o1 | 2 µg/mL (≈ 7.29 µM) | 1 µg/mL (≈ 3.65 µM) | 8 µg/mL | – | 4 µg/mL | – | –
CC(=O)NCn1cc(-c2cccc(F)c2)c(=O)o1 | 16 µg/mL (≈ 63.9 µM) | 8 µg/mL (≈ 32 µM) | – | > 64 µg/mL | – | 4 µg/mL (≈ 16 µM) | –
CC(=O)NCn1cc(-c2cccc(Cl)c2)c(=O)o1 | 16 µg/mL (≈ 60 µM) | 8 µg/mL (≈ 30 µM) | > 64 µg/mL | 32 µg/mL (≈ 120 µM) | > 64 µg/mL | 4 µg/mL (≈ 15 µM) | 16 µg/mL
COc1ccc(-c2cn(CNC(C)=O)oc2=O)cc1 | 2 µg/mL (≈ 7.63 µM) | 2 µg/mL (≈ 7.63 µM) | 8 µg/mL | 16 µg/mL (≈ 61 µM) | 4 µg/mL | 1 µg/mL (≈ 3.81 µM) | 4 µg/mL
CC(=O)NCn1cc(-c2cc(C(F)(F)F)cc(C(F)(F)F)c2)c(=O)o1 | > 128 µg/mL | > 128 µg/mL | – | > 64 µg/mL | – | – | –
CSc1ccc(-c2cn(CNC(C)=O)oc2=O)cc1 | 1 µg/mL (≈ 3.59 µM) | 2 µg/mL (≈ 7.19 µM) | 16 µg/mL | 8 µg/mL (≈ 28.7 µM) | 16 µg/mL | 1 µg/mL (≈ 3.59 µM) | 8 µg/mL
CC(=O)NCn1cc(-c2ccc(Cl)cc2)c(=O)o1 | 8 µg/mL (≈ 30 µM) | 8 µg/mL (≈ 30 µM) | – | 32 µg/mL (≈ 120 µM) | – | 4 µg/mL (≈ 15 µM) | –
NC(=O)Cn1cc(-c2ccccc2)c(=O)o1 | > 128 µg/mL | – | – | > 64 µg/mL | – | – | –
COc1ccc(-c2cn(CNC(C)=O)oc2=O)cc1OC | > 128 µg/mL | 128 µg/mL (≈ 438 µM) | > 64 µg/mL | > 64 µg/mL | > 64 µg/mL | 64 µg/mL (≈ 219 µM) | –
COc1cc(OC)cc(-c2cn(CNC(C)=O)oc2=O)c1 | > 128 µg/mL | > 128 µg/mL | – | 64 µg/mL (≈ 219 µM) | – | – | –
CC(=O)NCn1cc(-c2cccc(C)c2)c(=O)o1 | 32 µg/mL (≈ 130 µM) | 8 µg/mL (≈ 32.5 µM) | – | > 64 µg/mL | – | 4 µg/mL (≈ 16.2 µM) | –
CC(=O)NCn1cc(-c2ccc(F)c(F)c2)c(=O)o1 | > 128 µg/mL | 128 µg/mL (≈ 477 µM) | > 64 µg/mL | > 64 µg/mL | > 64 µg/mL | > 128 µg/mL | –
CC(=O)NCn1cc(-c2ccc(Br)cc2)c(=O)o1 | 8 µg/mL (≈ 25.7 µM) | 4 µg/mL (≈ 12.9 µM) | > 64 µg/mL | 8 µg/mL (≈ 25.7 µM) | > 64 µg/mL | 2 µg/mL (≈ 6.43 µM) | –
CC(=O)NCn1cc(-c2cccc(C(F)(F)F)c2)c(=O)o1 | 64 µg/mL (≈ 213 µM) | 32 µg/mL (≈ 107 µM) | > 64 µg/mL | > 64 µg/mL | 64 µg/mL | 16 µg/mL (≈ 53.3 µM) | 64 µg/mL
CSc1ccc(-c2cnoc2O)cc1 | > 128 µg/mL | > 128 µg/mL | > 64 µg/mL | > 64 µg/mL | > 64 µg/mL | – | –
CC(=O)NCn1cc(-c2ccc3c(c2)OCO3)c(=O)o1 | 1 µg/mL (≈ 3.62 µM) | 2 µg/mL (≈ 7.24 µM) | 8 µg/mL | 16 µg/mL (≈ 57.9 µM) | 4 µg/mL | 1 µg/mL (≈ 3.62 µM) | 4 µg/mL
Oc1oncc1-c1ccc(-c2ccccc2)cc1 | > 128 µg/mL | > 128 µg/mL | > 64 µg/mL | > 64 µg/mL | > 64 µg/mL | – | –
